Key:
Assay type in all cases: functional
[1] = species on record: Homo sapiens; assay: Sensory evaluation was done at a concentration of 3000 p.p.m. against property of bitterness.
How it was run: (§1)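 Sensory evaluation of the samples in solution at pH ~7, where carboxylic acids are ionized.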

[2] = species on record: Homo sapiens; assay: Sensory evaluation was done at a concentration of 3000 p.p.m. against property of sweetness.; how it was run: as §1
[3] = species on record: Homo sapiens; assay: Sensory evaluation was done for sweetness at a concentration of 3000 p.p.m. against sample intensity relative to 10% sucrose.; how it was run: as §1
[4] = species on record: Homo sapiens; assay: Sensory evaluation was done at a concentration of 3000 p.p.m. against other properties.; how it was run: as §1
[5] = species on record: Homo sapiens; assay: Sensory evaluation was done for sweetness at a concentration of 3000 p.p.m. against compound potency calculated on a molar basis.; how it was run: as §1
[6] = species on record: Homo sapiens; assay: Sensory evaluation was done for sweetness at a concentration of 3000 p.p.m. against compound potency calculated on weight basis.; how it was run: as §1
[7] = species on record: Homo sapiens; assay: Sensory evaluation was done at a concentration of 1000 p.p.m. against other properties.
How it was run: (§2)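 Aqueous sample solutions were tasted at about pH 7, so carboxylic acids were in ionized form.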

[8] = species on record: Homo sapiens; assay: Sensory evaluation was done at a concentration of 1000 p.p.m. against property of sweetness.; how it was run: as §2
[9] = species on record: Homo sapiens; assay: Sensory evaluation was done for sweetness at a concentration of 1000 p.p.m. against sample intensity relative to 10% sucrose.; how it was run: as §2
[10] = species on record: Homo sapiens; assay: Sensory evaluation was done for sweetness at a concentration of 1000 p.p.m. against compound potency calculated on a molar basis.
How it was run: (§3)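 Solutions were tasted at about pH 7. Sweetness potency was expressed two ways: Pw, calculated on a weight basis, and Pm, calculated on a molar basis.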

[11] = species on record: Homo sapiens; assay: Sensory evaluation was done for sweetness at a concentration of 1000 p.p.m. against compound potency calculated on weight basis.; how it was run: as §3
[12] = species on record: Homo sapiens; assay: Sensory evaluation was done at a concentration of 1000 p.p.m. against property of bitterness.; how it was run: as §2
[13] = species on record: Homo sapiens; assay: Sensory evaluation was done for sweetness at a concentration of 750 p.p.m. against compound potency calculated on a molar basis.
How it was run: (§4)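 Sweetness tasted in solutions held near pH ~7, so carboxylic acids are ionized. Potency is reported two ways: on a weight basis (Pw) and on a molar basis (Pm).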

[14] = species on record: Homo sapiens; assay: Sensory evaluation was done for sweetness at a concentration of 750 p.p.m. against sample intensity relative to 10% sucrose.; how it was run: as §4
[15] = species on record: Homo sapiens; assay: Sensory evaluation was done at a concentration of 750 p.p.m. against other properties.; how it was run: as §2
[16] = species on record: Homo sapiens; assay: Sensory evaluation was done at a concentration of 750 p.p.m. against property of bitterness.; how it was run: as §2
[17] = species on record: Homo sapiens; assay: Sensory evaluation was done at a concentration of 750 p.p.m. against property of sweetness.; how it was run: as §2
[18] = species on record: Homo sapiens; assay: Sensory evaluation was done for sweetness at a concentration of 750 p.p.m. against compound potency calculated on weight basis.; how it was run: as §4
[19] = species on record: Homo sapiens; assay: Sensory evaluation was done at a concentration of 650 p.p.m. against property of bitterness.; how it was run: as §2
[20] = species on record: Homo sapiens; assay: Sensory evaluation was done for sweetness at a concentration of 650 p.p.m. against compound potency calculated on a molar basis.; how it was run: as §4
[21] = species on record: Homo sapiens; assay: Sensory evaluation was done for sweetness at a concentration of 650 p.p.m. against compound potency calculated on weight basis.; how it was run: as §4
[22] = species on record: Homo sapiens; assay: Sensory evaluation was done for sweetness at a concentration of 650 p.p.m. against sample intensity relative to 10% sucrose.; how it was run: as §4
[23] = species on record: Homo sapiens; assay: Sensory evaluation was done at a concentration of 650 p.p.m. against property of sweetness.; how it was run: as §2
[24] = species on record: Homo sapiens; assay: Sensory evaluation was done at a concentration of 650 p.p.m. against other properties.; how it was run: as §2
[25] = species on record: Homo sapiens; assay: Sensory evaluation was done at a concentration of 500 p.p.m. against property of sweetness.; how it was run: as §2
[26] = species on record: Homo sapiens; assay: Sensory evaluation was done for sweetness at a concentration of 500 p.p.m. against compound potency calculated on a molar basis.; how it was run: as §4
[27] = species on record: Homo sapiens; assay: Sensory evaluation was done for sweetness at a concentration of 500 p.p.m. against compound potency calculated on weight basis.; how it was run: as §4
[28] = species on record: Homo sapiens; assay: Sensory evaluation was done at a concentration of 500 p.p.m. against other properties.; how it was run: as §2
[29] = species on record: Homo sapiens; assay: Sensory evaluation was done at a concentration of 500 p.p.m. against property of bitterness.; how it was run: as §2
[30] = species on record: Homo sapiens; assay: Sensory evaluation was done for sweetness at a concentration of 500 p.p.m. against sample intensity relative to 10% sucrose.; how it was run: as §4
[31] = species on record: Homo sapiens; assay: Sensory evaluation was done for sweetness at a concentration of 634 p.p.m. against sample intensity relative to 10% sucrose.; how it was run: as §4
[32] = species on record: Homo sapiens; assay: Sensory evaluation was done for sweetness at a concentration of 634 p.p.m. against compound potency calculated on a molar basis.; how it was run: as §4
[33] = species on record: Homo sapiens; assay: Sensory evaluation was done for sweetness at a concentration of 634 p.p.m. against compound potency calculated on weight basis.; how it was run: as §4
[34] = species on record: Homo sapiens; assay: Sensory evaluation was done at a concentration of 634 p.p.m. against other properties.; how it was run: as §2
[35] = species on record: Homo sapiens; assay: Sensory evaluation was done at a concentration of 634 p.p.m. against property of sweetness.; how it was run: as §2
[36] = species on record: Homo sapiens; assay: Sensory evaluation was done at a concentration of 634 p.p.m. against property of bitterness.; how it was run: as §2
[37] = species on record: Homo sapiens; assay: Sensory evaluation was done at a concentration of 534 p.p.m. against property of sweetness.; how it was run: as §2
[38] = species on record: Homo sapiens; assay: Sensory evaluation was done for sweetness at a concentration of 534 p.p.m. against sample intensity relative to 10% sucrose.; how it was run: as §4
[39] = species on record: Homo sapiens; assay: Sensory evaluation was done for sweetness at a concentration of 534 p.p.m. against compound potency calculated on weight basis.; how it was run: as §4
[40] = species on record: Homo sapiens; assay: Sensory evaluation was done at a concentration of 534 p.p.m. against other properties.; how it was run: as §2
[41] = species on record: Homo sapiens; assay: Sensory evaluation was done at a concentration of 534 p.p.m. against property of bitterness.; how it was run: as §2
[42] = species on record: Homo sapiens; assay: Sensory evaluation was done for sweetness at a concentration of 534 p.p.m. against compound potency calculated on a molar basis.; how it was run: as §4

CC12CC[C@](C)(C(=O)O)CC1C1=CC(=O)[C@@H]3[C@@]4(C)CC[C@H](O[C@H]5O[C@H](C(=O)O)[C@@H](O)[C@H](O)[C@H]5O[C@@H]5O[C@H](C(=O)O)[C@@H](O)[C@H](O)[C@H]5O)C(C)(C)[C@@H]4CC[C@@]3(C)[C@]1(C)CC2.N (some centres not stated)
Sensory evaluation [1]: 3 | Sensory evaluation [2]: 84 | Ip [3]: 1 | Sensory evaluation [4]: 13 | Pm [5]: 90 | Pw [6]: 33

C=C1C[C@@]23CC[C@H]4[C@@](C)(CCC[C@@]4(C)C(=O)[O-])[C@@H]2CC[C@]1(O[C@@H]1O[C@@H](CO)[C@@H](O)[C@H](O)[C@@H]1O[C@@H]1O[C@@H](CO)[C@@H](O)[C@H](O)[C@@H]1O)C3.[Na+] [Steviolbioside]
Sensory evaluation [7]: 0 | Sensory evaluation [8]: 65 | Ip [9]: 1 | Pm [10]: 190 | Pw [11]: 100 | Sensory evaluation [12]: 35

COC(=O)[C@H](Cc1ccccc1)NC(=O)[C@@H](N)CC(=O)O [ASPARTAME]
Pm [13]: 85 | Ip [14]: 1 | Sensory evaluation [15]: 0 | Sensory evaluation [16]: 0 | Sensory evaluation [17]: 100 | Pw [18]: 130

C=C1C[C@@]23CC[C@H]4[C@@](C)(CCC[C@@]4(C)C(=O)OCCCCS(=O)(=O)[O-])[C@@H]2CC[C@]1(O[C@@H]1O[C@@H](CO)[C@@H](O)[C@H](O)[C@@H]1O[C@@H]1O[C@@H](CO)[C@@H](O)[C@H](O)[C@@H]1O)C3.[Na+]
Sensory evaluation [19]: 17 | Pm [20]: 290 | Pw [21]: 120 | Ip [22]: 0.8 | Sensory evaluation [23]: 79 | Sensory evaluation [24]: 4

C=C1C[C@@]23CC[C@H]4[C@@](C)(CCC[C@@]4(C)C(=O)O[C@@H]4O[C@H](CO)[C@@H](O)[C@H](O)[C@H]4O)[C@@H]2CC[C@]1(O[C@@H]1O[C@H](CO)[C@@H](O)[C@H](O)[C@H]1O[C@@H]1O[C@H](CO)[C@@H](O)[C@H](O)[C@H]1O)C3 [STEVIOSIDE]
Sensory evaluation [25]: 62 | Pm [26]: 440 | Pw [27]: 190 | Sensory evaluation [28]: 8 | Sensory evaluation [29]: 30 | Ip [30]: 0.9

C=C1C[C@@]23CC[C@H]4[C@@](C)(CCC[C@@]4(C)C(=O)OCC(=O)O)[C@@H]2CC[C@]1(O[C@@H]1O[C@@H](CO)[C@@H](O)[C@H](O)[C@@H]1O[C@@H]1O[C@@H](CO)[C@@H](O)[C@H](O)[C@@H]1O)C3
Ip [31]: 0.9 | Pm [32]: 310 | Pw [33]: 140 | Sensory evaluation [34]: 1 | Sensory evaluation [35]: 80 | Sensory evaluation [36]: 19

C=C1C[C@@]23CC[C@H]4[C@@](C)(CCC[C@@]4(C)C(=O)OCCCS(=O)(=O)[O-])[C@@H]2CC[C@]1(O[C@H]1O[C@H](CO)[C@@H](O)[C@H](O)[C@H]1O[C@@H]1O[C@H](CO)[C@@H](O)[C@H](O)[C@H]1O)C3.[Na+]
Sensory evaluation [37]: 92 | Ip [38]: 0.8 | Pw [39]: 160 | Sensory evaluation [40]: 4 | Sensory evaluation [41]: 4 | Pm [42]: 360

From ChEMBL document CHEMBL1123134, “Diterpenoid sweeteners. Synthesis and sensory evaluation of stevioside analogues with improved organoleptic properties” (1985)
